# Screens deposited in PubChem BioAssay by several laboratories.
# GPR7 antag – antagonists of human GPR7 (neuropeptides B/W receptor 1); actives 1.1% (n = 290,000); P48145; inhibition, % at 4.4 µM; AID 1861; GPR7-expressing cells, fluorescence antagonist assay; in the data active = inhibition above about 16%, passing the limit was not always enough;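 note: cells stimulated with the agonist NPW; 0% = agonist with vehicle and 100% = vehicle without agonist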
# Target sequence (P48145 whole entry, looked up): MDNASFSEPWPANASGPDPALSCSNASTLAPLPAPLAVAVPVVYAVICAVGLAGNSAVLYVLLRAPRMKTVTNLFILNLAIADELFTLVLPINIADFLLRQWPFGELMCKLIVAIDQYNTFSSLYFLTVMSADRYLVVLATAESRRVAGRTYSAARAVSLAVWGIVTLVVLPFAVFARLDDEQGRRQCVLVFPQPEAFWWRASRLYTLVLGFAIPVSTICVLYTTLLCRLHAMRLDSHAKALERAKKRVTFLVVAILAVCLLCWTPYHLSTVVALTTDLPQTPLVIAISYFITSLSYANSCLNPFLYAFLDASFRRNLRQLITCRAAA
# OX1R antag-1 – blocks the human orexin 1 receptor; O43613; OX1R-expressing cells, FRET antagonist read-out; inhibition, % at 6.6 µM; actives 1.8% (n = 330,000); AID 485270; in the data active = inhibition mostly above about 38%, no sharp cut-off; inactive = mostly below about 40%;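 note: 0% = agonist challenge alone and 100% = reference antagonist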
# EP2 mod – EP2 receptor (human) modulation | EP2-expressing cells, cAMP HTRF FRET, PGE2 co-stimulation | induction, % at 25 µM | actives 0.83% (n = 260,000) | AID 940;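 active = compounds whose cAMP rise, as percent of the full-agonist control response, exceeds 60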;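 note: rat C6 glioma line stably carrying human EP2 under a CMV promoter; the protocol text gives 20 µM as final concentration; 100% = response of wells given 1 µM PGE2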
# Target sequence (P43116 whole entry, looked up): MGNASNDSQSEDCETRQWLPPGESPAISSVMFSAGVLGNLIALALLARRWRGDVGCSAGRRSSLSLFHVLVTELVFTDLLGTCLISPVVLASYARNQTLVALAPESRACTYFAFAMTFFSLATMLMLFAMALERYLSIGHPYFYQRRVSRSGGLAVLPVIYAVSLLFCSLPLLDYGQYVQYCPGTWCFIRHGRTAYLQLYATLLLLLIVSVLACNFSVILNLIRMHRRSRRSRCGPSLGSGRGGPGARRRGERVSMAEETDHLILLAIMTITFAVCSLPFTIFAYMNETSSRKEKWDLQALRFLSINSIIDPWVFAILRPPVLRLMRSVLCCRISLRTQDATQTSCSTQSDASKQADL
# PGE2 EP2 inh – blocks the human prostaglandin E2 receptor EP2; P43116; C6 glioma cells expressing human EP2, cAMP TR-FRET; cells stimulated with saturating PGE2; inhibition, % at 25 µM; actives 0.52% (n = 260,000); AID 1422;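 active = percent inhibition above 40 after rounding to a whole number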;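 note: rat C6 glioma host cells with rolipram phosphodiesterase inhibitor present; the protocol text gives 20 µM as final concentration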
# OX1R antag-2 – antagonists of human orexin 1 receptor; O43613; CHO/OX1R cells, Fluo-8 calcium fluorescence, orexin A; inhibition, % at 5 µM; actives 0.43% (n = 330,000); AID 434989;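 active = inhibition above its plate's threshold, mean inhibition of all tested compounds on the plate plus 3 SD, cut at about 37% in these data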;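 note: 0% = orexin A challenge wells and 100% = SB-334867-A antagonist wells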
# CHO parental Ca – counter-screen for OX1R antagonists: effect in parental CHO cells | AID 463079 | parental CHO-K1, ATP-induced calcium, Fluo-8 fluorescence | actives 0.63% (n = 330,000) | inhibition, % at 5.6 µM;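 active = inhibition above that plate's mean sample inhibition plus 3 SD, cut at about 26% in these data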;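 note: 0% = ATP-challenged DMSO wells and 100% = DMSO wells without ATP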
#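 material = parental CHO cells | also added = ATP as calcium-mobilizing challenge | dosing = single point at 5.6 µM | detection = intracellular calcium via Fluo-8 no-wash fluorescent dye | read-out = % inhibition | benchmarks = low control ATP plus DMSO, high control DMSO only | repeats = one well per compound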
# Numbers without * were called inactive; . = no result given; ! = not confirmed by another sample. This is a sample that favours compounds with a hit; in the whole collection about 3.7% have one here.
SMILES,GPR7 antag,OX1R antag-1,EP2 mod,PGE2 EP2 inh,OX1R antag-2,CHO parental Ca
CCn1c(=O)c(C(=O)Nc2nc3ccccc3[nH]2)c(O)c2ccccc21,-15.2,34.3,-4.7,7.4,105.9*,97.6*
O=C(c1ccc(O)cc1)c1ccc(C(=O)c2ccc(O)cc2)cc1,-5.9,24.4,-44.8,11.0,13.7,7.8
O=C(/C=C/c1ccccc1Cl)NCc1ccccc1,1.0,27.6,-23.2,3.4,-22.5,-4.8
CC(NC(=O)c1cc([N+](=O)[O-])cc([N+](=O)[O-])c1)c1ccc(-n2ccnc2)cc1 (stereo unspecified),-12.1,63.8*,.,.,-21.6,-9.8
Cc1nnc(NC(=O)CSc2nc3[nH]ncc3c(=O)[nH]2)s1,-11.5,11.4,12.7,3.2,-9.5,-4.8
CC(=O)Nc1ccc(NC(=O)c2nc(S(=O)(=O)Cc3cccc(C)c3)ncc2Cl)cc1,16.9,5.1,.,.,25.1,26.0
CC(C)[C@H](Nc1ncnc2c1oc1ccccc12)C(=O)O,-5.4,5.8,-6.2,11.8,-7.9,-2.1
COc1ccc2c(c1OC)C(=O)N1C(C(=O)O)Cc3c([nH]c4ccccc34)C21 (stereo unspecified),6.3,75.3*,13.1,1.6,-9.4,-22.6
Cc1cc(C)n2nc(C(=O)OCC(=O)Nc3ccc4c(c3)OC(F)(F)O4)nc2n1,-2.3,8.6,7.9,13.5,-18.1,-23.2
CN(C)Cc1ccc(C(C)(C)C)cc1-c1cc(C(C)(C)C)ccc1CN(C)C,.,.,8.8,50.9*,.,.
COc1ccc(C(=O)Nc2ccccc2C(=O)NC(C(=O)NCc2ccco2)C(C)C)cc1 (stereo unspecified),-9.0,27.3,28.2,9.6,-4.7,-14.1
CCC(=O)c1ccc(OCC(=O)Nc2ccccc2C(=O)N2CCCCC2)cc1,.,9.5,.,.,-30.1,-29.8
Cc1ccc(C)c(NC(=O)C(NCC(C)(C)N2CCOCC2)c2ccccc2)c1 (stereo unspecified),-5.5,7.1,3.7,5.7,-36.1,-9.5
CCNc1nc(NCC)nc(N/N=C/c2ccc([N+](=O)[O-])o2)n1,-3.5,53.8*,-22.7,2.5,15.7,-6.1
O=C(NCc1ccco1)C1CCN(C(=O)c2cc3sccc3n2Cc2ccc(Cl)cc2)CC1,10.7,13.7,-10.8,8.2,68.7*,36.9*
CC1(C)CC(N(Cc2ccncc2)Cc2ccccc2F)CC(C)(C)N1,.,.,-7.2,10.4,.,.
COc1ccc(S(=O)(=O)Cc2ccc(C(=O)NCCCN3CCc4ccccc4C3)o2)cc1,-12.4,7.6,-1.5,8.8,-40.8,-26.2
Cc1cccn2c(=O)c3cc(C(=O)NCc4cccnc4)c(=N)n(C(C)C)c3nc12,7.8,40.7*,19.4,4.8,-15.6,13.6
O=C(CN1CCOCC1)Nc1sc2c(c1C(=O)c1ccc(Cl)cc1)CCC2,.,.,62.4*,16.4,.,.
CCOC(=O)C1=C(N)N2C(=O)C(C)SC2=C(C(=O)OCC)C1c1ccc(O)cc1 (stereo unspecified),16.8,10.0,10.9,8.4,-17.7,-5.2
O=C(Cn1nc(-c2ccccc2)ccc1=O)Nc1ccc(N2CCN(C(=O)c3ccccc3)CC2)cc1,19.8*,7.1,-18.1,0.9,-29.8,-4.7
CCOC(=O)C1=C(CC)Nc2ccccc2N/C1=N\S(=O)(=O)c1ccccc1OC,.,8.2,.,.,-16.6,-20.1
COc1ccccc1NC(=O)NCCc1ccccc1,-14.1,.,.,.,.,.
Cc1nc(SC2C=CS(=O)(=O)C2)n[nH]1 (stereo unspecified),4.7,8.5,3.7,6.9,-1.7,-0.6
CCOc1ccc2nc(NC(=O)c3ccc(C)o3)sc2c1,.,37.7*,.,.,-2.1,-15.2
SMILES,GPR7 antag,OX1R antag-1,EP2 mod,PGE2 EP2 inh,OX1R antag-2,CHO parental Ca
CCOC(=O)/C(C#N)=c1/s/c(=C2\C=Cc3ccccc3N2CC)c(=O)n1CC,-8.8,16.2,30.3,.,-15.0,-11.8
COc1ccc(C(CC(=O)O)NC(=O)COc2ccccc2)cc1 (stereo unspecified),0.4,9.7,19.3,23.7,-3.8,2.2
Cc1nc2ccc(NC(=O)c3ccccc3)cc2s1,1.3,15.8,-28.1,5.3,-28.7,-8.4
COc1ccccc1C1SCCN1S(C)(=O)=O (stereo unspecified),1.2,12.4,29.2,26.8,-8.5,7.3
O=C1C(=O)c2ccccc2C(O)=C1c1ccccc1F,-0.5,46.3*,17.0,2.7,-9.2,-8.3
O=C(Cc1csc(NC(=O)Nc2ccc(Cl)cc2)n1)NC1CCCC1,.,16.0,.,.,14.2,34.9*
COc1cc(/C=C(\C#N)C(N)=O)ccc1OCc1c(C)no[n+]1[O-],13.3,1.7,-16.1,10.7,-6.4,1.4
CCOc1ccc(OCC)c(NC(=O)CN2CCN(CC)CC2)c1,0.5,21.8,2.9,9.3,-36.6,-14.9
COC(=O)c1ccc(OC(=O)CS(=O)c2ccccc2[N+](=O)[O-])cc1 (stereo unspecified),-2.5,62.7*,9.4,2.7,-15.4,-11.5
Cc1ccc(/C=C/C(=O)NC2CCS(=O)(=O)C2)cc1 (stereo unspecified),-8.1,13.3,-5.3,6.1,2.6,-7.4
Cc1ccc(NS(=O)(=O)c2cc(C(=O)NCc3ccccn3)ccc2Cl)cc1,0.0,7.6,-33.5,12.0,-18.2,-26.4
CCc1cccc(CC)c1NC(=O)Cn1c(-c2ccccc2Cl)nc2ccccc21,18.5*,13.9,-15.8,2.4,1.9,-19.0
COc1cc(N2CCCC2)c(OC)cc1/C=C(/C#N)c1cccc(F)c1,-3.2,15.0,26.9,4.0,45.7*,50.6*
CCn1nc([N+](=O)[O-])c(C(C#N)c2nc3cc(C(F)(F)F)ccc3s2)c(Cl)c1=O (stereo unspecified),-8.0,62.0*,-16.3,13.3,-2.3,-9.6
Oc1c(Br)cc(Br)c(/C=N/n2c(-c3ccccc3)n[nH]c2=S)c1Br,6.5,71.1*,.,.,3.0,-2.5
CSc1ccccc1NC(=O)CN(C)C(=O)COc1cccc2cccnc12,.,32.1*,.,.,-4.2,-9.8
CC1C(=NO)C(C)C(c2ccccc2)NC1c1ccccc1 (stereo unspecified),3.8,14.1,30.0,10.7,-28.1,-22.1
COc1cc2c(cc1OC)CN(CC(=O)Nc1ccccc1SC)CC2,0.4,18.9,-12.7,4.0,-4.0,-1.7
COc1ccc(/C=N/NC(=O)c2nn(-c3ccccc3)c(=O)c3c(N)scc23)cc1,-8.4,70.0*,-19.5,12.3,0.4,-3.0
CCN(C(=O)c1ccc(C(C)(C)C)cc1)c1nnc(Cn2nnc3ccccc32)s1,7.6,64.3,23.0,21.7,68.6*,66.3*
Cc1sc2ncnc(N(C)C3CCCCC3)c2c1C,11.2,9.2,.,.,-20.9,-8.4
COc1ccc(-n2c(Cn3nnc4ccccc43)n[nH]c2=S)cc1,1.9,7.2,10.0,0.6,-8.2,-4.0
COc1cc(/C=C/c2nnc3c4ccccc4ncn23)cc(OC)c1OC,14.6,64.8*,-13.5,9.6,-3.4,-2.6
CCC(C)(C)c1ccc(OCCCC[n+]2cccc(C)c2C)c(C(C)(C)CC)c1,21.6*,9.4,-6.6,20.6,52.3*,40.4*
COc1ccc(NC(=O)Nc2sc(NS(=O)(=O)c3ccccc3)nc2C)cc1,-5.6,16.3,12.6,5.8,-14.9,0.6
Cc1ccccc1-c1ccc(=O)n(CC(=O)Nc2ccc(C(=O)N3CCCC3)cc2)n1,6.1,28.7,6.9,11.4,-18.4,18.6
O=c1[nH]c(=S)[nH]c2nc(-c3ccccc3)cnc12,.,63.2*,.,.,-11.3,-4.4
